Substrate: Nc1nc2[nH]cnc2c(=O)[nH]1
Assay: Activity at GDA by colorimetric assay
How it was run: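 Purified rabbit liver guanine deaminase, 8 × 10^-3 U, incubated with guanine at 2, 5, 7, 10, 12, 15, 17 and 20 µM plus inhibitor at 8 or 20 µM. Run in TBS (25 mM Tris-HCl, 137 mM NaCl, 2.7 mM KCl) at pH 7.4 and 25 °C. Guanine hydrolysis followed as OD change at 245 nm. Kinetic constants taken from Lineweaver–Burk plots (1/V vs 1/S).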

B1: Guanine deaminase (Homo sapiens), Q9Y2T3 (protein)
chain: MCAAQMPPLAHIFRGTFVHSTWTCPMEVLRDHLLGVSDSGKIVFLEEASQQEKLAKEWCFKPCEIRELSHHEFFMPGLVDTHIHASQYSFAGSSIDLPLLEWLTKYTFPAEHRFQNIDFAEEVYTRVVRRTLKNGTTTACYFATIHTDSSLLLADITDKFGQRAFVGKVCMDLNDTFPEYKETTEESIKETERFVSEMLQKNYSRVKPIVTPRFSLSCSETLMGELGNIAKTRDLHIQSHISENRDEVEAVKNLYPSYKNYTSVYDKNNLLTNKTVMAHGCYLSAEELNVFHERGASIAHCPNSNLSLSSGFLNVLEVLKHEVKIGLGTDVAGGYSYSMLDAIRRAVMVSNILLINKVNEKSLTLKEVFRLATLGGSQALGLDGEIGNFEVGKEFDAILINPKASDSPIDLFYGDFFGDISEAVIQKFLYLGDDRNIEEVYVGGKQVVPFSSSV
Question: B1 was tested. Which Km did it give?
Answer: 11.2 µM
